Here are results for three molecules from ChEMBL document CHEMBL1123216, “Sustained brain-specific delivery of estradiol causes long-term suppression of luteinizing hormone secretion” (J Med Chem, 1986).

Each structure is given as a SMILES string.

Holding throughout (assay type): functional, organism-based
The subject of experiment [1] is Rattus norvegicus. Briefly: Serum concentration of estradiol 18 days after intravenous administration in Orchidectomized rats. The method, boiled down: (§1)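 Male rats were orchidectomized and 2 weeks later given a single iv dose (2.1 or 3.0 mg/kg, dimethyl sulfoxide vehicle). After decapitation at 12, 18 or 24 days, serum estradiol was measured by a published radioimmunoassay in modified form, in duplicate. Assay sensitivity limit was 20 pg/mL. Values are mean ± SEM, with the number of samples below the limit given per group.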

In experiment [2] the test system is Rattus norvegicus. Briefly: Serum concentration of estradiol 24 days after intravenous administration in Orchidectomized rats. The method, boiled down: as §1
Experiment [3] deals with Rattus norvegicus. Briefly: Serum concentration of LH 12 days after intravenous administration in Orchidectomized rats. The method, boiled down: (§2)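 Male rats given a single iv dose (2.1 or 3.0 mg/kg, dimethyl sulfoxide vehicle at 0.5 mL/kg) 2 weeks after orchidectomy. At 12, 18 or 24 days they were killed by decapitation and serum LH was measured by radioimmunoassay, expressed against reference preparation LH-RP-2. Samples assayed in duplicate; mean ± SEM, 6–7 animals per group.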

In experiment [4] the test system is Rattus norvegicus. Briefly: Serum concentration of estradiol 12 days after intravenous administration in Orchidectomized rats. An outline of the steps:
as §1

The subject of experiment [5] is Rattus norvegicus. Briefly: Serum concentration of LH 18 days after intravenous administration in Orchidectomized rats. An outline of the steps:
as §2

Experiment [6] concerns Rattus norvegicus. Briefly: Serum concentration of LH 24 days after intravenous administration in Orchidectomized rats. An outline of the steps:
as §2

With `CN1C=CCC(C(=O)O[C@H]2CC[C@H]3[C@@H]4CCc5cc(O)ccc5[C@H]4CC[C@]23C)=C1`, the Concentration with Rattus norvegicus [1] is less than 0.02 ng/mL; in the experiment on Rattus norvegicus [2] it was 0.0241 ng/mL; in the experiment on Rattus norvegicus [3] it was 0.8 ng/mL; in the experiment with Rattus norvegicus [4] it was 0.0259 ng/mL; in the experiment with Rattus norvegicus [5], 1.7 ng/mL; in the experiment with Rattus norvegicus [6], 2.9 ng/mL.
As for `C[C@]12CC[C@@H]3c4ccc(O)cc4CC[C@H]3[C@@H]1CC[C@@H]2O`, the Concentration in the experiment with Rattus norvegicus [1] is less than 0.02 ng/mL; with Rattus norvegicus [2], 0.0312 ng/mL; in the experiment on Rattus norvegicus [3], 12.9 ng/mL; with Rattus norvegicus [4], 0.0293 ng/mL; in the experiment on Rattus norvegicus [5], 12.1 ng/mL; with Rattus norvegicus [6], 11.6 ng/mL.
Regarding `C[S+](C)[O-]`, the Concentration was less than 0.02 ng/mL in the experiment on Rattus norvegicus [1]; 0.0244 ng/mL with Rattus norvegicus [2]; 6.8 ng/mL in the experiment with Rattus norvegicus [3]; 0.0275 ng/mL with Rattus norvegicus [4]; 12.4 ng/mL in the experiment on Rattus norvegicus [5]; 8.6 ng/mL in the experiment on Rattus norvegicus [6].
